What was measured:
Dipeptidyl peptidase 1 [1] = biological target: T1, Dipeptidyl peptidase 1 (Homo sapiens, UniProt P53634); experiment: Inhibition of human cathepsin C at 1 uM relative to control
Dipeptidyl peptidase 1 [2] = biological target: T1, Dipeptidyl peptidase 1; experiment: Inhibition of human cathepsin C
How it was run: (§1)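 Values are means of two independent experiments, each run in duplicate.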

[3] = Half life of the compound in 0.1M phosphate buffer at pH 7.4 by HPLC-UV analysis; format: physicochemical
How it was run: (§2)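 Each compound was spiked in bulk into propionaldehyde dissolved in 0.1 M phosphate buffer, pH 7.4. Aliquots were taken at intervals and analysed by HPLC-UV to give percent parent remaining, with incubations lasting up to 15 h. Half-life was calculated from the disappearance of parent. Where no analyte remained at 15 h, only the 2 h data were used. Adduct identity was confirmed as molecular ion +40 amu. This was a single experiment (n = 1).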

[4] = Aldehyde reactivity of the compound in 0.1M phosphate buffer assessed as compound remaining at pH 7.4 measured after 15 hrs in presence of propionaldehyde by HPLC-UV analysis; format: ADME; details: phosphate buffer with propionaldehyde, read-out: Stabilty; how it was run: as §2
Dipeptidyl peptidase 1 [5] = biological target: T1, Dipeptidyl peptidase 1; experiment: Inhibition of cellular cathepsin C (unknown origin); how it was run: as §1
Dipeptidyl peptidase 1 [6] = biological target: T1, Dipeptidyl peptidase 1; experiment: Inhibition of human cathepsin C at 10 uM relative to control
[7] = Aldehyde reactivity of the compound in 0.1M phosphate buffer assessed as compound remaining at pH 7.4 measured after 2 hrs in presence of propionaldehyde by HPLC-UV analysis; format: ADME; details: phosphate buffer with propionaldehyde, read-out: Stabilty; how it was run: as §2
CYP2C8 [8] = biological target: T2, CYP2C8 (Homo sapiens, UniProt P10632); experiment: Inhibition of CYP2C8 (unknown origin) at 1 uM relative to control; format: ADME
T2 sequence (P10632 whole entry): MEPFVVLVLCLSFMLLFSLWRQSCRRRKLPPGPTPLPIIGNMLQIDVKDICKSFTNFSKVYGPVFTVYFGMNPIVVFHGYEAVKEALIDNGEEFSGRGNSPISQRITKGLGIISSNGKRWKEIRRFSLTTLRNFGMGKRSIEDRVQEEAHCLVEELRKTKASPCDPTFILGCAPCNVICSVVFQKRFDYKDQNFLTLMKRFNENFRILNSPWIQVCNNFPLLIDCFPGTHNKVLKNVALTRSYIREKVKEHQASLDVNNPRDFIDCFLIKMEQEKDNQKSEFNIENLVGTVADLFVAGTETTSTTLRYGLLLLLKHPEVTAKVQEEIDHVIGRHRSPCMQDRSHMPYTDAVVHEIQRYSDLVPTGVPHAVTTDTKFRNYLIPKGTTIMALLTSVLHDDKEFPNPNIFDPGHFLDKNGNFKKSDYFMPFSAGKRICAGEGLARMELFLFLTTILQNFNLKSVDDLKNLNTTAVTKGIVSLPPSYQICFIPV

CYP1A2 [9] = biological target: T3, CYP1A2 (Homo sapiens, UniProt P05177); experiment: Inhibition of CYP1A2 (unknown origin) at 10 uM relative to control; format: ADME
T3 sequence (P05177 whole entry): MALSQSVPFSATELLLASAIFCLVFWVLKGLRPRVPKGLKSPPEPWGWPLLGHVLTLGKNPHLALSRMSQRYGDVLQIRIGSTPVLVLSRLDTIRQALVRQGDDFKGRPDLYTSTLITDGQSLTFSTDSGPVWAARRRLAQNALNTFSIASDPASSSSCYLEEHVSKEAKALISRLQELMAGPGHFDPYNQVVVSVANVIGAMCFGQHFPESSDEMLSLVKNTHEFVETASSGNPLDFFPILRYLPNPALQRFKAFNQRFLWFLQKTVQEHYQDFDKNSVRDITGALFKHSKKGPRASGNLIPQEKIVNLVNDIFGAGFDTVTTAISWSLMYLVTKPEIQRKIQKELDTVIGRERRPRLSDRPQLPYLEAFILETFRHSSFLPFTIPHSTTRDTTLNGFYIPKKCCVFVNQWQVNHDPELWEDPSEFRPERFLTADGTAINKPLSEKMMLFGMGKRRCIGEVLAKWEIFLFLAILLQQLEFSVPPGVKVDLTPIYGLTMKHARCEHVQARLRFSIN

[10] = Metabolic stability in mouse liver microsomes assessed as compound remaining measured after 60 mins; format: ADME, Microsome; details: read-out: Stabilty
How it was run: (§3)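 The readout was percent of parent remaining after 60 min incubation with liver microsomal preparations. Values are the mean of three replicates ± SD.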

[11] = Metabolic stability in rat liver microsomes assessed as compound remaining measured after 60 mins; format: ADME, Microsome; details: read-out: Stabilty; how it was run: as §3
[12] = Metabolic stability in human liver microsomes assessed as compound remaining measured after 60 mins; format: ADME, Microsome; details: read-out: Stabilty; how it was run: as §3
CYP2C9 [13] = biological target: T4, CYP2C9 (Homo sapiens, UniProt P11712); experiment: Inhibition of CYP2C9 (unknown origin) at 10 uM relative to control; format: ADME
T4 sequence (P11712 whole entry): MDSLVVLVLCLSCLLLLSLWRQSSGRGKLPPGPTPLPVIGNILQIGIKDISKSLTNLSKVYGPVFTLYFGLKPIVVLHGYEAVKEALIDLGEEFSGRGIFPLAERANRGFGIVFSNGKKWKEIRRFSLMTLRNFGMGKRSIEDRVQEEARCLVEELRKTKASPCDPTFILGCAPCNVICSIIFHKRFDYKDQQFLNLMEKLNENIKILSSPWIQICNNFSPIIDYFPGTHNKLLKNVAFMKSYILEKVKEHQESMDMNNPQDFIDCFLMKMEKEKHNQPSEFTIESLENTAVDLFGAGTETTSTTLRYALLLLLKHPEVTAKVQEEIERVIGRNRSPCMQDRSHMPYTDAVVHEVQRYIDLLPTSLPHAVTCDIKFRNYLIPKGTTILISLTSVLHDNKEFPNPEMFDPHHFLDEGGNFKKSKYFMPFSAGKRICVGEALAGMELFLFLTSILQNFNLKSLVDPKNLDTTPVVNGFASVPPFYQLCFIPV

CYP2C19 [14] = biological target: T5, CYP2C19 (Homo sapiens, UniProt P33261); experiment: Inhibition of CYP2C19 (unknown origin) at 10 uM relative to control; format: ADME
T5 sequence (P33261 whole entry): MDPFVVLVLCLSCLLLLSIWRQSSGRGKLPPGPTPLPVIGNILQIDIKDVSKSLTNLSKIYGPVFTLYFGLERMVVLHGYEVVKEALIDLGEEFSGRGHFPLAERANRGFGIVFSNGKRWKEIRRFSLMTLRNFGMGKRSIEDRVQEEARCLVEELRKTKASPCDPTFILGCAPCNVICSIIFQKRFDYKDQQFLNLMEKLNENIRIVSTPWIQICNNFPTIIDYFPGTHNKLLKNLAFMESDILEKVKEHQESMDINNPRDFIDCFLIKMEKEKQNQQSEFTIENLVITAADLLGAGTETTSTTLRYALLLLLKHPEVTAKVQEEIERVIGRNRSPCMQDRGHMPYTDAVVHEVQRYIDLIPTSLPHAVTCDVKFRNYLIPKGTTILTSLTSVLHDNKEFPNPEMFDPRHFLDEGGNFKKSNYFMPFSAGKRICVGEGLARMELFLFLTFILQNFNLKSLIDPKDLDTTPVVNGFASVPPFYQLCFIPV

CYP2C19 [15] = biological target: T5, CYP2C19; experiment: Inhibition of CYP2C19 (unknown origin) at 1 uM relative to control; format: ADME
CYP1A2 [16] = biological target: T3, CYP1A2; experiment: Inhibition of CYP1A2 (unknown origin) at 1 uM relative to control; format: ADME
Homo sapiens [17] = species on record: Homo sapiens; experiment: Selectivity for human cathepsin C over cathepsin L (unknown origin)
Homo sapiens [18] = species on record: Homo sapiens; experiment: Selectivity for human cathepsin C over cathepsin B (unknown origin)
CYP2D6 [19] = biological target: T6, CYP2D6 (Homo sapiens, UniProt P10635); experiment: Inhibition of CYP2D6 (unknown origin) at 1 uM relative to control; format: ADME
T6 sequence (P10635 whole entry): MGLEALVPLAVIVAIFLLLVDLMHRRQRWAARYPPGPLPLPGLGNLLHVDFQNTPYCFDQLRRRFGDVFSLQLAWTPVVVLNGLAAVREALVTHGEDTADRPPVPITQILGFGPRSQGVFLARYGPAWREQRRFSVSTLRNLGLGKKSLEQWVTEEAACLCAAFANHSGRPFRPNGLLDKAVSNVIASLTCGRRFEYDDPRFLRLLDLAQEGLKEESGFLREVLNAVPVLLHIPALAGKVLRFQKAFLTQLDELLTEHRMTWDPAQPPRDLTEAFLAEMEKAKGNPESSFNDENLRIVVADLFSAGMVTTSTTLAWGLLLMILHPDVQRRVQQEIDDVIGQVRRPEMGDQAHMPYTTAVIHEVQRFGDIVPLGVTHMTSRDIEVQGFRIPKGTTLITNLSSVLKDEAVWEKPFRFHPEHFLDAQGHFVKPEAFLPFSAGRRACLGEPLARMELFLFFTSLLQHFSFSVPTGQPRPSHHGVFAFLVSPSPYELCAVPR

CYP3A4 [20] = biological target: T7, CYP3A4 (Homo sapiens, UniProt P08684); experiment: Inhibition of CYP3A4 (unknown origin) at 1 uM relative to control; format: ADME
T7 sequence (P08684 whole entry): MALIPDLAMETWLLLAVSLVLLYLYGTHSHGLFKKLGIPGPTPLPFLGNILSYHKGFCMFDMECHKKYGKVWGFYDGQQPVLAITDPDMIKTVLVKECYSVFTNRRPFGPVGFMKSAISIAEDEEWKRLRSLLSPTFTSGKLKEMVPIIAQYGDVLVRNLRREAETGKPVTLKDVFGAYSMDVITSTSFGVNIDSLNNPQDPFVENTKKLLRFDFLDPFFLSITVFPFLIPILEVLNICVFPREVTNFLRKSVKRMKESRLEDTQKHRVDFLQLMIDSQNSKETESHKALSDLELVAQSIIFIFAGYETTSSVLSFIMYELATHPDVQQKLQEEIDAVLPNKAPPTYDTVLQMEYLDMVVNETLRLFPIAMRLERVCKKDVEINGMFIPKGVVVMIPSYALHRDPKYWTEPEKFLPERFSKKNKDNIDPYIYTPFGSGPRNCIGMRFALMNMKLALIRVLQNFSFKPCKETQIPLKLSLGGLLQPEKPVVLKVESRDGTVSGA

Homo sapiens [21] = species on record: Homo sapiens; experiment: Selectivity for human cathepsin C over cathepsin S (unknown origin)
[22] = Stability of the compound in human plasma; format: ADME, cell-free
CYP2D6 [23] = biological target: T6, CYP2D6; experiment: Inhibition of CYP2D6 (unknown origin) at 10 uM relative to control; format: ADME
[24] = Stability of the compound in rat plasma; format: ADME, cell-free
CYP3A4 [25] = biological target: T7, CYP3A4; experiment: Inhibition of CYP3A4 (unknown origin) at 10 uM relative to control; format: ADME
[26] = Stability of the compound in mouse plasma; format: ADME, cell-free
Homo sapiens [27] = species on record: Homo sapiens; experiment: Selectivity for human cathepsin C over cathepsin K (unknown origin)
CYP2C9 [28] = biological target: T4, CYP2C9; experiment: Inhibition of CYP2C9 (unknown origin) at 1 uM relative to control; format: ADME
CYP2C8 [29] = biological target: T2, CYP2C8; experiment: Inhibition of CYP2C8 (unknown origin) at 10 uM relative to control; format: ADME
[30] = Aldehyde reactivity of the compound in 0.1M phosphate buffer assessed as compound remaining at pH 7.4 measured after 1 hr in presence of propionaldehyde by HPLC-UV analysis; format: ADME; details: phosphate buffer with propionaldehyde, read-out: Stabilty; how it was run: as §2

T1 sequence (P53634 25-134 limits assumed): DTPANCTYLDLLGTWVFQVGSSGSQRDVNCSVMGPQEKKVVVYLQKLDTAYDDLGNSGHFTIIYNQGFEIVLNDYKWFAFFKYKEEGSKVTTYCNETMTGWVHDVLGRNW
T1 sequence (P53634 231-394 limits assumed): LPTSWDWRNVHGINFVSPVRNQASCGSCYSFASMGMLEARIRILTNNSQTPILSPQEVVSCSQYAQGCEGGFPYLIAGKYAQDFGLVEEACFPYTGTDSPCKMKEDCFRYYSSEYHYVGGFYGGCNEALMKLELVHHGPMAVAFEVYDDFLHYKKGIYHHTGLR
T1 sequence (P53634 395-463 limits assumed): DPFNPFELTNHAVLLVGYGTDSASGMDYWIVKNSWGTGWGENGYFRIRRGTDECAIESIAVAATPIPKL

## N#Cc1ccc(-c2ccc(C[C@@H](C#N)NC(=O)[C@@H]3COCCN3)cc2)cc1
Dipeptidyl peptidase 1 [1]
  inhibition: 75.5%
Dipeptidyl peptidase 1 [2]
  IC50: 308 nM
[3]
  half-life: 945 min
[4]
  remaining at 15 h: 48%
Dipeptidyl peptidase 1 [5]
  IC50: 9720 nM
Dipeptidyl peptidase 1 [6]
  inhibition: 96.3%

## N#Cc1ccc(-c2ccc(C[C@@H](C#N)NC(=O)[C@@H]3CN4CCC[C@@H]4CN3)cc2)cc1
Dipeptidyl peptidase 1 [1]
  inhibition: 4.63%
Dipeptidyl peptidase 1 [6]
  inhibition: 22.8%

## N#Cc1ccc(-c2ccc(C[C@@H](C#N)NC(=O)[C@H]3CN4CCC[C@@H]4CN3)cc2)cc1
Dipeptidyl peptidase 1 [1]
  inhibition: 1.11%
Dipeptidyl peptidase 1 [6]
  inhibition: 1.11%

## N#Cc1ccc(-c2ccc(C[C@@H](C#N)NC(=O)[C@@H]3CC4(CC4)CN3)cc2)cc1
Dipeptidyl peptidase 1 [1]
  inhibition: 92.4%
Dipeptidyl peptidase 1 [2]
  IC50: 77.6 nM
Dipeptidyl peptidase 1 [6]
  inhibition: 99.5%

## N#Cc1ccc(-c2ccc(C[C@@H](C#N)NC(=O)[C@@H]3C[C@H]4CCC[C@@H]4N3)cc2)cc1
Dipeptidyl peptidase 1 [1]
  inhibition: 6.55%
[4]
  remaining at 15 h: 100%
Dipeptidyl peptidase 1 [6]
  inhibition: 50.1%

## N#Cc1ccc(-c2ccc(C[C@@H](C#N)NC(=O)[C@@H]3CCCN3)cc2)cc1
Dipeptidyl peptidase 1 [1]
  inhibition: 91.5%
Dipeptidyl peptidase 1 [2]
  IC50: 91.5 nM
[3]
  half-life: 33.6 min
Dipeptidyl peptidase 1 [6]
  inhibition: 99.1%
[7]
  remaining at 2 h: 8.5%

## N#Cc1ccc(-c2ccc(C[C@@H](C#N)NC(=O)[C@H]3CN4CCC[C@H]4CN3)cc2)cc1
Dipeptidyl peptidase 1 [1]
  inhibition: 68.3%
Dipeptidyl peptidase 1 [2]
  IC50: 394 nM
Dipeptidyl peptidase 1 [6]
  inhibition: 95%

## N#Cc1ccc(-c2ccc(C[C@@H](C#N)NC(=O)[C@@H]3CC4CCCC[C@@H]4N3)cc2)cc1 (single isomer, unassigned)
Dipeptidyl peptidase 1 [1]
  inhibition: 88.7%
Dipeptidyl peptidase 1 [2]
  IC50: 154 nM
Dipeptidyl peptidase 1 [5]
  IC50: 1720 nM
Dipeptidyl peptidase 1 [6]
  inhibition: 99%

## N#Cc1ccc(-c2ccc(C[C@@H](C#N)NC(=O)[C@@H]3CN4CCC[C@H]4CN3)cc2)cc1
Dipeptidyl peptidase 1 [1]
  inhibition: 1.2%
Dipeptidyl peptidase 1 [6]
  inhibition: 0%

## N#Cc1ccc(-c2ccc(C[C@@H](C#N)NC(=O)[C@H]3COCCN3)cc2)cc1
Dipeptidyl peptidase 1 [1]
  inhibition: 2.2%
Dipeptidyl peptidase 1 [6]
  inhibition: 14.2%

## N#Cc1ccc(-c2ccc(C[C@@H](C#N)NC(=O)[C@@H]3CC4(CCCCC4)CN3)cc2)cc1
Dipeptidyl peptidase 1 [1]
  inhibition: 84.3%
Dipeptidyl peptidase 1 [2]
  IC50: 228 nM
Dipeptidyl peptidase 1 [6]
  inhibition: 99.3%

## N#Cc1ccc(-c2ccc(C[C@@H](C#N)NC(=O)[C@@H](N)C34CC5CC(CC(O)(C5)C3)C4)cc2)cc1
Dipeptidyl peptidase 1 [1]
  inhibition: 3.29%
Dipeptidyl peptidase 1 [6]
  inhibition: 2.19%

## N#Cc1ccc(-c2ccc(C[C@@H](C#N)NC(=O)[C@@H]3CC4(CCCC4)CN3)cc2)cc1
Dipeptidyl peptidase 1 [1]
  inhibition: 99%
Dipeptidyl peptidase 1 [2]
  IC50: 10.2 nM
[3]
  half-life: 33.6 min
[4]
  remaining at 15 h: 0%
Dipeptidyl peptidase 1 [5]
  IC50: 69 nM
Dipeptidyl peptidase 1 [6]
  inhibition: 99.7%

## N#Cc1ccc(-c2ccc(C[C@@H](C#N)NC(=O)[C@@H]3C[C@@H]4CCC[C@@H]4N3)cc2)cc1
CYP2C8 [8]
  inhibition at 1 µM: 11.8%
CYP1A2 [9]
  inhibition at 10 µM: 43.7%
[10]
  remaining at 1 h: 6%
[11]
  remaining at 1 h: 3%
Dipeptidyl peptidase 1 [1]
  inhibition: 99.2%
[12]
  remaining at 1 h: 1%
CYP2C9 [13]
  inhibition at 10 µM: 32.4%
CYP2C19 [14]
  inhibition at 10 µM: 38.4%
CYP2C19 [15]
  inhibition at 1 µM: 17.1%
CYP1A2 [16]
  inhibition at 1 µM: 15.2%
Homo sapiens [17]
  Selectivity ratio: 10800
Homo sapiens [18]
  Selectivity ratio: 2260
CYP2D6 [19]
  inhibition at 1 µM: 69.7%
CYP3A4 [20]
  inhibition at 1 µM: 2.2%
Dipeptidyl peptidase 1 [2]
  IC50: 9.27 nM
Homo sapiens [21]
  Selectivity ratio: 4400
[22]
  Stabilty: Stable
[3]
  half-life: > 900 min
[4]
  remaining at 15 h: 97%
CYP2D6 [23]
  inhibition at 10 µM: 88.3%
[24]
  Stabilty: Stable
Dipeptidyl peptidase 1 [5]
  IC50: 699 nM
CYP3A4 [25]
  inhibition at 10 µM: 33.8%
[26]
  Stabilty: Stable
Homo sapiens [27]
  Selectivity ratio: 93
Dipeptidyl peptidase 1 [6]
  inhibition: 100%
CYP2C9 [28]
  inhibition at 1 µM: 12%
CYP2C8 [29]
  inhibition at 10 µM: 40.1%

## N#Cc1ccc(-c2ccc(C[C@@H](C#N)NC(=O)C3(N)CCOCC3)cc2)cc1
Dipeptidyl peptidase 1 [1]
  inhibition: 99.2%
[30]
  remaining at 1 h: 15%
[3]
  half-life: 21.6 min
Dipeptidyl peptidase 1 [6]
  inhibition: 99.9%

## N#Cc1ccc(-c2ccc(C[C@@H](C#N)NC(=O)[C@@H]3CC4(CCC4)CN3)cc2)cc1
Dipeptidyl peptidase 1 [1]
  inhibition: 97.2%
Dipeptidyl peptidase 1 [2]
  IC50: 27.8 nM
Dipeptidyl peptidase 1 [5]
  IC50: 150 nM
Dipeptidyl peptidase 1 [6]
  inhibition: 98.2%

## N#Cc1ccc(-c2ccc(C[C@@H](C#N)NC(=O)[C@@H]3C[C@@H]4C[C@@H]4N3)cc2)cc1
Dipeptidyl peptidase 1 [1]
  inhibition: 83.9%
Dipeptidyl peptidase 1 [2]
  IC50: 223 nM
Dipeptidyl peptidase 1 [6]
  inhibition: 97.9%

## N#Cc1ccc(-c2ccc(C[C@@H](C#N)NC(=O)[C@@H]3C[C@H]4CCC[C@H]4N3)cc2)cc1
Dipeptidyl peptidase 1 [1]
  inhibition: 85.6%
Dipeptidyl peptidase 1 [2]
  IC50: 77.7 nM
[3]
  half-life: 318 min
[4]
  remaining at 15 h: 7%
Dipeptidyl peptidase 1 [5]
  IC50: 79.1 nM
Dipeptidyl peptidase 1 [6]
  inhibition: 98.2%

## Cn1c(=O)oc2ccc(-c3ccc(C[C@@H](C#N)NC(=O)[C@@H]4CNCCCO4)cc3)cc21 [BRENSOCATIB]
[3]
  half-life: > 900 min
[4]
  remaining at 15 h: 95%
